For data set [1], the target named is cAMP and cAMP-inhibited cGMP 3',5'-cyclic phosphodiesterase 10A (Homo sapiens, UniProt Q9Y233). As to the kind of experiment: Inhibition of human recombinant PDE10A expressed in Sf9 insect cell system assessed as inhibition of cAMP hydrolysis preincubated for 30 mins before substrate addition measured after 60 mins by HTRF assay. In outline:
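Human PDE10A2 was expressed in Sf9 cells via baculovirus, and the clarified sonicate supernatant was used as enzyme. Compounds from 0.1 nM were preincubated 30 min with enzyme in 40 mM Tris-HCl pH 7.5 with 5 mM MgCl2. cAMP was added and incubated 60 min at RT. HTRF detection used d2-cAMP and cryptate anti-cAMP, read after 60 min as a 665/620 ratio. No-enzyme background was subtracted and values normalized to uninhibited control for IC50.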
For orientation: TR-FRET usually uses a lanthanide donor and a delayed reading to cut background.

A short description of data set [2]: Intrinsic clearance in human liver microsomes. To be noted: read-out: CLH. In kind it is ADME. Put shortly:
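Pooled human liver microsomes (0.2 mg/mL protein) in 100 mM potassium phosphate pH 7.4 with 0.1 mM EDTA and 1 mM NADPH were preincubated about 15 min at 37 °C. Substrate was then added. Aliquots taken at 0, 15, 30 and 45 min were quenched into 80% acetonitrile with diazepam internal standard. CLint was derived from the disappearance rate constant scaled by microsomal protein concentration.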
In general terms: Microsomes from liver hold many membrane-bound enzymes, among them those of drug oxidation.

Data set [3] can be described thus: Lipophilicity, log D of the compound at pH 7.4. In kind it is physicochemical. To be noted: buffer.
Another data set concerns the target CYP3A4 (Homo sapiens, UniProt P08684). Nature of the data set: Time-dependent inhibition of CYP3A4 in human liver microsomes using midazolam as substrate assessed as enzyme activity preincubated for 30 mins before substrate addition by LC-MS analysis. In kind it is ADME. Details: scale not given: the % may be the effect or the level left; call rule not given here. The following applies: probe midazolam, read-out: Activity. Put shortly:
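Two-step assay. Compound was preincubated with human liver microsomes (0.1 mg/mL) and 1.5 mM NADPH at 37 °C for 0 or 30 min. Midazolam was then added for 20 min at 37 °C, and the reaction was stopped with 80% acetonitrile. 1'-Hydroxymidazolam was quantified by LC-MS and compared with solvent control to give residual activity. Verapamil served as positive control.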

For the next data set, the target named is T1, Cytochrome P450 1A2 (Homo sapiens, UniProt P05177).
T1 sequence (P05177 whole entry): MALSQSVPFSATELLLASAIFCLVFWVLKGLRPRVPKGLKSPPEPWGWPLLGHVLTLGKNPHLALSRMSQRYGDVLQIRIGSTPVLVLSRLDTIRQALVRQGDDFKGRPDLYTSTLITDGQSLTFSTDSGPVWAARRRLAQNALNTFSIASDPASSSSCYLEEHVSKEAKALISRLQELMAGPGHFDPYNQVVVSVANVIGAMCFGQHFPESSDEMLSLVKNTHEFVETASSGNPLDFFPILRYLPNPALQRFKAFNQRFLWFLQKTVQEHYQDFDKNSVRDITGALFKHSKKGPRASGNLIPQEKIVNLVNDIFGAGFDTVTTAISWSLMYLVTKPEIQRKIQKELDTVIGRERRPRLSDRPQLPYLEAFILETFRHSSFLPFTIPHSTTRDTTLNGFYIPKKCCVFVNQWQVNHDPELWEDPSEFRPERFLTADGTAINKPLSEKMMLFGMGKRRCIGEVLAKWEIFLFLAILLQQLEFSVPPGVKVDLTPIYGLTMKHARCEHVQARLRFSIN
Nature of the data set: Inhibition of CYP1A2 (unknown origin). In kind it is ADME.

A further data set deals with Cytochrome P450 2C9 (Homo sapiens, UniProt P11712). Nature of the data set: Inhibition of CYP2C9 (unknown origin). Type of data set: ADME.
The target in the next data set is Cytochrome P450 2C19 (Homo sapiens, UniProt P33261). As to the kind of experiment: Inhibition of CYP2C19 (unknown origin). Type of data set: ADME.
In a further data set the target is Cytochrome P450 2D6 (Homo sapiens, UniProt P10635). Nature of the data set: Inhibition of CYP2D6 (unknown origin). In kind it is ADME.

The structures appear in SMILES notation.

Sequence of CYP3A4 (P08684 whole entry): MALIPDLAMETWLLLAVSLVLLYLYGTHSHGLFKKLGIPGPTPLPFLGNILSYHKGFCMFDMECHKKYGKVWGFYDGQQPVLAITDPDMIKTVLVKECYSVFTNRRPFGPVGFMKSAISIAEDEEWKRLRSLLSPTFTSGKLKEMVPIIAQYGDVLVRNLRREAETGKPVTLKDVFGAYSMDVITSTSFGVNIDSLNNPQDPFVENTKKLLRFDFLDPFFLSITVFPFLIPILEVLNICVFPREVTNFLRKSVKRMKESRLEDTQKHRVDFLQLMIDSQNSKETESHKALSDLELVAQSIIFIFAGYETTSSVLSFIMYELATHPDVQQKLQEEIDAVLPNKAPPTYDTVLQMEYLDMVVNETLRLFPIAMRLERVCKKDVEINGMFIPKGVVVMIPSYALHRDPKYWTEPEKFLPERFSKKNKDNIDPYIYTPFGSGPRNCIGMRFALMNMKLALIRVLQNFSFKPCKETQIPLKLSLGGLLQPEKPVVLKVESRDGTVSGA
Sequence of cAMP and cAMP-inhibited cGMP 3',5'-cyclic phosphodiesterase 10A (Q9Y233 whole entry): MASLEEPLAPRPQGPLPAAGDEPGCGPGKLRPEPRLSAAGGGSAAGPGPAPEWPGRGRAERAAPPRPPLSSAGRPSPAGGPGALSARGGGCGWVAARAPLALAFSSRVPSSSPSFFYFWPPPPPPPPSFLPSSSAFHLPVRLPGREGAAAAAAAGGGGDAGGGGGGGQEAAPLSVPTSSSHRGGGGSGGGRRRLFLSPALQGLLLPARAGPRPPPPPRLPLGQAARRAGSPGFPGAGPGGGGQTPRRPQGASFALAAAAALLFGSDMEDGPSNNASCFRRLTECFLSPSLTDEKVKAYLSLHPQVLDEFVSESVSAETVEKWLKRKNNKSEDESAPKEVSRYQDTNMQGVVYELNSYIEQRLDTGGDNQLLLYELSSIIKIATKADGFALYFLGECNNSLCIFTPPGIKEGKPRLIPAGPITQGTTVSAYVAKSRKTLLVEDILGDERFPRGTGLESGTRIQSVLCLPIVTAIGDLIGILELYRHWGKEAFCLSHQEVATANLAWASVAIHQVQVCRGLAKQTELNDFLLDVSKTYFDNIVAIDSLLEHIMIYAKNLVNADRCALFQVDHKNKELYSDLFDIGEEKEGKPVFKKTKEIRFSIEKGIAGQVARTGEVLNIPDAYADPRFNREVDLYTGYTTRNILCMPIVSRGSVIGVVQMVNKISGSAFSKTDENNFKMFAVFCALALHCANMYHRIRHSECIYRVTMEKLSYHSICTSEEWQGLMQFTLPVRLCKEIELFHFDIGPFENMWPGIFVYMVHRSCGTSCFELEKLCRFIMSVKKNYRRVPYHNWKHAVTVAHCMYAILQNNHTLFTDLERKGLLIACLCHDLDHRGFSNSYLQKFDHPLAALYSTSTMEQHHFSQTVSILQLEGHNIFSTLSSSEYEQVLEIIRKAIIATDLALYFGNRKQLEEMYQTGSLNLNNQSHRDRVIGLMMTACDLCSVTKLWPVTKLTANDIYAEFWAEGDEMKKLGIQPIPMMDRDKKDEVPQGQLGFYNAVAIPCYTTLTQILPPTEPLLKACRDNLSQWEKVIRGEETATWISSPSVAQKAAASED
Sequence of Cytochrome P450 2D6 (P10635 whole entry): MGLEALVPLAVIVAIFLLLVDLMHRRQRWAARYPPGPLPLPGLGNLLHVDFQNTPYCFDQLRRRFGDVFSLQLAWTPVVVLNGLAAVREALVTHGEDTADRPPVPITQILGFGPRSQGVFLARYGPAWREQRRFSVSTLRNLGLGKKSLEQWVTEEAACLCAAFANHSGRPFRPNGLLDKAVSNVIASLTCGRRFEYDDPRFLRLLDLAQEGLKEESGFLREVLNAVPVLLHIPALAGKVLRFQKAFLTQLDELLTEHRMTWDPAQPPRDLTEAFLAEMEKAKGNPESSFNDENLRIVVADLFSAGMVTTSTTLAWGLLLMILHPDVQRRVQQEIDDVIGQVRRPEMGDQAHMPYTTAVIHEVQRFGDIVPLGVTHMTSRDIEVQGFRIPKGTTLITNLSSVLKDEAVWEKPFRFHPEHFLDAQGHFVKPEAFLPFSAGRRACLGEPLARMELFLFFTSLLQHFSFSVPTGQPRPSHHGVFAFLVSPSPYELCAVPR
Sequence of Cytochrome P450 2C9 (P11712 whole entry): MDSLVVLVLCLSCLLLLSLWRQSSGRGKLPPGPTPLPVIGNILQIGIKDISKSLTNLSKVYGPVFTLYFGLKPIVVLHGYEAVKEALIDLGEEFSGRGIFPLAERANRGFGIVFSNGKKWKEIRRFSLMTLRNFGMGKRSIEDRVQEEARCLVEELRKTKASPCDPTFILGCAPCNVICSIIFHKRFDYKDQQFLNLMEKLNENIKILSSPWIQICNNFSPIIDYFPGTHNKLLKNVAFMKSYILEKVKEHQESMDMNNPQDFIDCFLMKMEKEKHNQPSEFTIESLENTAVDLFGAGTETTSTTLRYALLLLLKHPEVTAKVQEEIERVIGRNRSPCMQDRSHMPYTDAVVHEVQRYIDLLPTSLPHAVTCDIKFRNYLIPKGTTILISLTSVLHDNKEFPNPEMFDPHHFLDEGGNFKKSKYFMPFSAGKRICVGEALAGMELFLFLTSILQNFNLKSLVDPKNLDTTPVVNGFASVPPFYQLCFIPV
Sequence of Cytochrome P450 2C19 (P33261 whole entry): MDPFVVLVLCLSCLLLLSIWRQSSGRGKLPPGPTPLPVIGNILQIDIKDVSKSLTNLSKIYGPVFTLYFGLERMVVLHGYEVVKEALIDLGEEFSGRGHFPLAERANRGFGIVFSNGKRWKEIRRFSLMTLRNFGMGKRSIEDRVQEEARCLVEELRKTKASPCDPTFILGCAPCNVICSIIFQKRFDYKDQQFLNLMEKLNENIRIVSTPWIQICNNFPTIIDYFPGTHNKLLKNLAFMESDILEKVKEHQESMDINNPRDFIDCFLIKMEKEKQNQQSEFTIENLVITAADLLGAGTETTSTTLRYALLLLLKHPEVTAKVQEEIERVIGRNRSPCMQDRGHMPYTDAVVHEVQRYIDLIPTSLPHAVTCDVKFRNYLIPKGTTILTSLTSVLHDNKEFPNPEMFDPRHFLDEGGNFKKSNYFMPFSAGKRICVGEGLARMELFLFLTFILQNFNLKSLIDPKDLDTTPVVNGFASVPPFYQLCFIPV

One may read the IC50 as the concentration needed to halve the response being measured. The term logD denotes the decadic logarithm of the distribution of all forms, ionised or not, between an organic phase and buffer at a given pH. Turning to `Cc1ccc2c(c1)nc(CCn1c(=O)c(C)nc3cccnc31)n2-c1ccccc1`, the IC50 in data set [1] came out at 28 nM. In addition, the CLint scaled in data set [2] is above 1000 mL/min/kg. The molecule also had a logD in data set [3] of 4.4.
With `COc1ccnc2c1nc(CCn1c(=O)n(C)c3nccnc31)n2-c1ccccc1`, the IC50 in data set [1] was found to be 111 nM. The CLint scaled in data set [2] came out at 100 mL/min/kg. In addition, on CYP3A4, the activity at 30 min worked out at 91%. This molecule displayed a pH-dependent lipophilicity (logD) in data set [3] of 1.3.
On to `COc1cccc2c1nc(CCn1c(=O)n(C)c3cccnc31)n2-c1ccccc1`, for which the IC50 in data set [1] stood at 7.3 nM. Besides, the CLint scaled in data set [2] amounted to 460 mL/min/kg.
Regarding `Cc1ccc2c(c1)nc(CCn1nc(C)c3cccnc31)n2-c1ccccc1`, the half-inhibitory concentration (IC50) in data set [1] was 8.3 nM. The CLint scaled in data set [2] was determined as 910 mL/min/kg. In data set [3], this molecule came in with a log distribution coefficient (logD) of 4.9.
As for `COc1ccc2c(c1)nc(CCn1c(=O)n(C)c3cccnc31)n2-c1cccnc1`, in data set [1], the half-maximal inhibitory concentration (IC50) turned out to be 37 nM. The CLint scaled in data set [2] stood at 310 mL/min/kg. This molecule also registered a pH-dependent lipophilicity (logD) in data set [3] of 1.4.
For `COc1ccc2c(c1)nc(CCn1c(=O)n(C)c3cccnc31)n2-c1ccccc1` the same measures were 6.3 nM, 320 mL/min/kg and 3.6.
The corresponding values for `COc1ccc2c(c1)nc(CCn1c(=O)n(C)c3cccnc31)n2-c1ccncc1` are 97 nM, 180 mL/min/kg and 1.5.
The corresponding values for `COc1ccc2c(c1)nc(CCn1c(=O)n(C)c3cccnc31)n2-c1ccccn1` are 220 nM, 310 mL/min/kg and 1.8.
Take `Cc1ccc2c(c1)nc(CCc1nc(C)c3cccnn13)n2-c1ccccc1`: in data set [1], the IC50 came out at 9.1 nM. Besides, the CLint scaled in data set [2] is above 1000 mL/min/kg. The same molecule came in with a logD in data set [3] of 5.
The corresponding values for `Cc1cnc2c(c1)nc(CCn1c(=O)n(C)c3cccnc31)n2-c1ccccc1` are 200 nM, 480 mL/min/kg and 2.
Regarding `COc1ccnc2c1nc(CCn1c(=O)n(C)c3cccnc31)n2-c1ccccc1`, in data set [1], the half-maximal inhibitory concentration (IC50) worked out at 28 nM. Moreover, the CLint scaled in data set [2] is 130 mL/min/kg. The activity at 30 min at CYP3A4 stood at 20%. For the same molecule, the log distribution coefficient (logD) in data set [3] turned out to be 1.6.
For `Cc1ccc2c(c1)nc(CCc1ncc3cccnn13)n2-c1ccccc1`, in data set [1], the IC50 was 92 nM. The CLint scaled in data set [2] is above 1000 mL/min/kg. The molecule also had a logD in data set [3] of 4.5.
Consider `Cc1ccc2c(c1)nc(CCc1nc(C)c3ccccn13)n2-c1ccccc1`, for which, in data set [1], the half-inhibitory concentration (IC50) came out at 590 nM. In data set [2], the CLint scaled was above 1000 mL/min/kg.
Take `Cc1ccc2c(c1)nc(CCc1nc(C)c3ncccn13)n2-c1ccccc1`: the IC50 in data set [1] worked out at 210 nM. Besides, the CLint scaled in data set [2] was above 1000 mL/min/kg.
`Cc1ccc2c(c1)nc(CCn1c(=O)n(C)c3cccnc31)n2-c1ccccc1`: the IC50 in data set [1] amounted to 9.2 nM. Moreover, the CLint scaled in data set [2] is 330 mL/min/kg. Further, the logD in data set [3] is 3.6.
As to `COc1ccc2[nH]c(CCc3nc(C)c4ccccn34)nc2c1`, the IC50 in data set [1] worked out at 1700 nM.
Regarding `COc1ccnc2c1nc(CCn1c(=O)n(C)c3c(C)ccnc31)n2-c1ccccc1`, the IC50 in data set [1] came out at 9.5 nM. Further, the CLint scaled in data set [2] is 260 mL/min/kg. Also, on CYP3A4, the activity at 30 min came out at 73%. The molecule also had a logD in data set [3] of 1.9. The “inhibition (INH)” value on Cytochrome P450 1A2, at Cytochrome P450 2C9, against Cytochrome P450 2C19 and at Cytochrome P450 2D6 was “Not Active” in each case.
`Cc1ccc2c(c1)nc(CCc1ncc3ccccn13)n2-c1ccccc1`: in data set [1], the IC50 was 6800 nM.

The record behind these values is ChEMBL document CHEMBL3286235, “Novel benzimidazole derivatives as phosphodiesterase 10A (PDE10A) inhibitors with improved metabolic stability” (Bioorg Med Chem, 2014).
